Hits are enriched below; roughly 1.7% of the tested compounds scored in any of these assays.
TPT1 inh – blocks Candida albicans tRNA 2'-phosphotransferase | recombinant caTPT1, FP RNA substrate dephosphorylation | inhibition, % at 5 µM | hit rate 0.81% among 300,000 | AID 1962;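 active = inhibition above the mean of all tested compounds plus 3 SD, set per screening campaign, cut at about 24% in these data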;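 also: plate controls were DMSO alone for no effect and ferristatin control at 100 nM for full effect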
HNF4A DNA FP – change in binding of human HNF4 alpha to DNA. activity change, % at 10 µM. hit rate 0.3% among 360,000. P41235. HNF4a-FITC DNA binding, fluorescence polarization, 1 h; in the data active = activity change above about 30%, passing the limit was not always enough
Target sequence (P41235 whole entry, looked up): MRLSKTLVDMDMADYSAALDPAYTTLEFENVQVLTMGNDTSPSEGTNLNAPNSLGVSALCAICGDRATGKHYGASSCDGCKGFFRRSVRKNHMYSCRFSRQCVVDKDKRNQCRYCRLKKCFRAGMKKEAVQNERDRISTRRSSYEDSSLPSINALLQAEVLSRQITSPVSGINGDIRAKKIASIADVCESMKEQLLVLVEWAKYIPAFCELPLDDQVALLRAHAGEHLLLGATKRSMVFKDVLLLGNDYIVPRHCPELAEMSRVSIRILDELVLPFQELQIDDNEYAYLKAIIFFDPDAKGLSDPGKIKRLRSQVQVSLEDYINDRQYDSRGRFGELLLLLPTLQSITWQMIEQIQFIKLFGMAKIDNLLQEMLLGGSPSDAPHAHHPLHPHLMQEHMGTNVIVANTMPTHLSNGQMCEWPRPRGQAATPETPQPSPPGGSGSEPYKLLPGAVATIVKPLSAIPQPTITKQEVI
Rpn11 inh – blocks the human proteasome subunit Rpn11 | inhibition, % at 20 µM | O00487 | human 26S proteasome, Ub4-pepOG fluorescence polarization; 20S core pre-blocked with epoxomicin | hit rate 0.59% among 360,000;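 active = inhibition at 20 µM, scaled to each plate's controls, above about 33%, limit read from the data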
CSN deneddyl inh – inhibitors of human CSN-mediated cullin deneddylation; Q92905; Purified CSN, SCF-Nedd8-OG deneddylation, fluorescence polarization; inhibition, % at 12.5 µM; hit rate 0.38% among 360,000;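 active = pattern-corrected inhibition above about 35%, with an unprinted fluorescence ratio check between 0.5 and 1.5, limit read from the data, passing the limit was not always enough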;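 also: 0% = enzyme with substrate and 100% = substrate without enzyme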
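Test system: Human Csn5 produced in HEK293T cells | Compound: 12.5 µM single point | Times: 90 min, room temperature | Signal: Fluorescence polarization readout | Read-out basis: % inhibition of substrate cleavage by Csn5 | Controls: no-enzyme wells high, enzyme-with-substrate wells low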
IDE act – boosts human insulin-degrading enzyme activity in HEK cells; AID 493087; P14735; activation, % at 5.96 µM; FAbeta-B cleavage, fluorescence polarization; 0% vehicle, 100% cell-free pure enzyme wells; hit rate 0.073% among 340,000;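 active = activation above the mean of all tested compounds plus 3 SD, set per screening campaign, cut at about 17% in these data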
IDE cell inh – inhibits human insulin-degrading enzyme in HEK cells; P14735; FAbetaB cleavage, fluorescence polarization; inhibition, % at 5.59 µM; hit rate 0.41% among 320,000; AID 434962;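 active = percent inhibition above the average of all tested compounds plus 3 SD, set per screening campaign, cut at about 16% in these data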;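 also: IDE supplied by intact live HEK cells; FP after avidin binding of uncleaved biotin substrate so inhibition keeps polarization high; 0% = DMSO wells and 100% = 60 µM reference IDE inhibitor Ii1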
caTPT1 confirm – TPT1 (C. albicans) inhibition, confirmation. shares compounds with TPT1 inh. recombinant caTPT1, fluorescence polarization, RNase T1 coupled. inhibition, % at 5 µM. hit rate 74% among 2,400. AID 2149;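 active = inhibition above the primary screen limit, the mean inhibition of all tested compounds plus 3 SD, cut at about 25% in these data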
RNase T1 counter – RNase T1 inhibition in TPT1 counter-screen | shares compounds with TPT1 inh | RNase T1 cleavage, fluorescence polarization, 1536-well | inhibition, % at 5 µM | hit rate 83% among 2,400 | AID 2153;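 active = inhibition above the solvent-only control well mean plus 3 SD, limit set per screening run, cut at about 23% in these data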;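 also: plate controls were DMSO wells with enzyme for no effect and wells without RNase T1 for full effect; inhibitors block cleavage so intact labeled substrate keeps polarization high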
Target sequence (P00651 whole entry, looked up): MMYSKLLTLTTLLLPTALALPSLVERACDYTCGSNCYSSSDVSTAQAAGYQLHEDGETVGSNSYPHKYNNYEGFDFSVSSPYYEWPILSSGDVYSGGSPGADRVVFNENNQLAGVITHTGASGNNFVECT
IDE cell inh cf – cellular human IDE inhibition, confirmation; hit rate 51% among 1,200; HEK cells, FAbetaB cleavage, fluorescence polarization; inhibition, % at 5.59 µM; shares compounds with IDE cell inh; AID 435028;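 active = mean inhibition across triplicate wells above the cutoff set by the earlier primary insulin-degrading enzyme screen, cut at about 16% in these data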;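 also: 0% = DMSO wells and 100% = 60 µM reference IDE inhibitor Ii1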
HEK293 tox – HEK cell cytotoxicity, counter-screen for IDE inhibitors; hit rate 28% among 1,200; HEK293 cytotoxicity, ATP luminescence; shares compounds with IDE cell inh; AID 449730; inhibition, % at 5.59 µM; in the data active = inhibition above about 22%;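 also: 0% = vehicle wells and 100% = reference cytotoxic drug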
Rpn11 confirm – confirmation of human proteasome Rpn11 inhibitors; shares compounds with Rpn11 inh; purified human 26S proteasome, Ub4-pepOG fluorescence polarization; proteasome pretreated with epoxomicin; inhibition, % at 20 µM; hit rate 29% among 1,900; AID 602318
MMP-2 counter-1 – blocks human MMP-2, flagging nonselective RPN11 hits. shares compounds with Rpn11 inh. recombinant MMP-2, FRET peptide cleavage fluorescence. inhibition, % at 20 µM. hit rate 4% among 1,900. AID 602330;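 also: human MMP-2 activated beforehand with APMA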
Thrombin inh – counter-screen for RPN11 inhibitors: inhibition of bovine thrombin. shares compounds with Rpn11 inh. inhibition, % at 20 µM. hit rate 13% among 1,900. bovine thrombin cleavage of Ub4-pepOG, fluorescence polarization;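 active = mean inhibition at least 40% at 20 µM, or signal 3 deviations below plate average, so some actives read negative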;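 also: plate controls were thrombin with DMSO for no effect and buffer wells lacking thrombin for full effect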
CSN5 deneddyl – Csn5 (human) deneddylation inhibition, single-concentration validation; shares compounds with CSN deneddyl inh; Csn5 deneddylation of SCF-Nedd8OG, fluorescence polarization, 90 min; inhibition, % at 16.6 µM; hit rate 62% among 540; AID 720654; in the data active = inhibition above about 50%;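 also: 0% = DMSO with enzyme and 100% = no enzyme wells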
MMP-2 counter-2 – MMP-2 (human) inhibition, counter-screen for CSN hits. shares compounds with CSN deneddyl inh. recombinant MMP-2, FRET substrate fluorescence, 60 min. inhibition, % at 16.6 µM. hit rate 33% among 540;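 active = corrected plate-normalized z-score of 5 or more, or -5 or less, or inhibition of 15% or more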;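 also: plate controls were DMSO wells with enzyme for no effect and buffer wells lacking MMP-2 for full effect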
Thrombin counter – thrombin (bovine) inhibition, counter-screen for CSN hits | shares compounds with CSN deneddyl inh | bovine thrombin cleavage of Ub4-pepOG, fluorescence polarization | inhibition, % at 16.6 µM | hit rate 49% among 540 | AID 720656;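 active = inhibition at or above a set limit, with a fluorescence interference ratio between 0.5 and a set maximum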
Active calls of the source: *. Rule as the data show it, unless noted: active = inhibition above about 40%; inactive = the rest.

Results for N#Cc1c(-c2ccccc2)ccnc1Oc1ccccc1 ?
TPT1 inh: -4; HNF4A DNA FP: 2; Rpn11 inh: -14; CSN deneddyl inh: -2; IDE act: 2; IDE cell inh: 1

Results for CC1=NN(c2ccccc2)C(=O)/C1=C\C=C1/N(C)c2ccccc2C1(C)C ?
TPT1 inh: 74*; HNF4A DNA FP: 109*; CSN deneddyl inh: 80*; IDE act: -8; IDE cell inh: 4; caTPT1 confirm: 74*; RNase T1 counter: 84*; CSN5 deneddyl: 65*; MMP-2 counter-2: 1; Thrombin counter: 71*

Results for O=C1/C(=C\c2ccc(O)cc2)SC(=S)N1/N=C/c1ccc(O)cc1 ?
TPT1 inh: 65*; HNF4A DNA FP: 106*; CSN deneddyl inh: 94*; IDE act: -160; IDE cell inh: 75*; caTPT1 confirm: 62*; RNase T1 counter: 68*; IDE cell inh cf: 98*; HEK293 tox: 11; CSN5 deneddyl: 38; MMP-2 counter-2: -23; Thrombin counter: 86*

What do the screens show for `OC(CN1CCOCC1)Cn1cnc2ccccc21` (stereo not given)?
TPT1 inh: 3; HNF4A DNA FP: 3; Rpn11 inh: 2; CSN deneddyl inh: 2; IDE act: 1; IDE cell inh: 2

How did Cc1cc(O)c(C(C)C)cc1N=Nc1ccccc1C(=O)O do in these assays?
TPT1 inh: 26*; HNF4A DNA FP: 19; Rpn11 inh: 41*; CSN deneddyl inh: 7; IDE act: 0; IDE cell inh: 6; caTPT1 confirm: 31*; RNase T1 counter: 48*; Rpn11 confirm: 23; MMP-2 counter-1: -20; Thrombin inh: 27

What do the screens show for `Cc1cccc(N=C2NC(=O)C(CO)(CO)S2)c1`?
TPT1 inh: 3; HNF4A DNA FP: -6; Rpn11 inh: -1; CSN deneddyl inh: 0; IDE act: 5; IDE cell inh: -4

What do the screens show for `O=C(Cc1ccccc1[N+](=O)[O-])NCCCc1ccccc1`?
TPT1 inh: -1; HNF4A DNA FP: 0; Rpn11 inh: 2; CSN deneddyl inh: 0; IDE act: 6; IDE cell inh: -2

Results for CC(=O)NN1C(=O)/C(=C\c2ccc(O)cc2)SC1=S ?
TPT1 inh: 37*; HNF4A DNA FP: 82*; CSN deneddyl inh: 96*; IDE act: -73; IDE cell inh: 36*; caTPT1 confirm: 41*; RNase T1 counter: 48*; IDE cell inh cf: 89*; HEK293 tox: 8; CSN5 deneddyl: 39; MMP-2 counter-2: -5; Thrombin counter: 73*

Results for O=C(COc1ccccc1F)NC12CC3CC(CC(C3)C1)C2 ?
TPT1 inh: -1; HNF4A DNA FP: 0; Rpn11 inh: -14; CSN deneddyl inh: 3; IDE act: -2; IDE cell inh: -2

Results for COc1cccc(/C=C2\Oc3ccc(O)cc3C2=O)c1O ?
TPT1 inh: 49*; HNF4A DNA FP: 9; Rpn11 inh: 44*; CSN deneddyl inh: 6; IDE act: -2; IDE cell inh: 6; caTPT1 confirm: 71*; RNase T1 counter: 79*; Rpn11 confirm: -6; MMP-2 counter-1: -73; Thrombin inh: -13

What do the screens show for `C/C=C/c1ccc(OCC(=O)N(CCOC)c2c(N)n(CCCC)c(=O)[nH]c2=O)c(OC)c1`?
TPT1 inh: 2; HNF4A DNA FP: 0; Rpn11 inh: -2; CSN deneddyl inh: 2; IDE act: 6; IDE cell inh: 1

How did N#C/C(=C\c1ccc(N2CCOCC2)o1)C(=O)NCCc1ccccc1 do in these assays?
TPT1 inh: active; HNF4A DNA FP: 188; CSN deneddyl inh: 98*; IDE act: -140; IDE cell inh: 72*; caTPT1 confirm: 181*; RNase T1 counter: 171*; IDE cell inh cf: 78*; HEK293 tox: 8; CSN5 deneddyl: active; MMP-2 counter-2: -19; Thrombin counter: -5

How did CCN1C(=S)SC(=O)C1=C1C=C(C)N(Cc2ccco2)C(C)=C1 do in these assays?
TPT1 inh: 163*; HNF4A DNA FP: 36; Rpn11 inh: 46*; CSN deneddyl inh: 17; IDE act: -30; IDE cell inh: 33*; caTPT1 confirm: 126*; RNase T1 counter: 131*; IDE cell inh cf: 42*; HEK293 tox: 13; Rpn11 confirm: 2; MMP-2 counter-1: 4; Thrombin inh: 34

Results for CCN(CC)S(=O)(=O)c1ccc(N2CCCC2)c(NC(=O)CN2C(=O)NC3(CCCC3)C2=O)c1 ?
TPT1 inh: 0; HNF4A DNA FP: 5; Rpn11 inh: 1; CSN deneddyl inh: 3; IDE act: 0; IDE cell inh: -2

How did COc1ccc(OC)c(C(=O)COC(=O)COc2ccccc2F)c1 do in these assays?
HNF4A DNA FP: 1; Rpn11 inh: 1; CSN deneddyl inh: 5; IDE act: 6
